Data: ChEMBL document CHEMBL1124154, “Polycyclic aryl- and heteroarylpiperazinyl imides as 5-HT1A receptor ligands and potential anxiolytic agents: synthesis and structure-activity relationship studies” (J Med Chem, 1988)

Experiments:
[1] = molecular target: D(2) dopamine receptor (Rattus norvegicus) (UniProt P61169); assay: In vitro inhibition of [3H]spiperone binding to dopamine receptor D2 from rat brain limbic tissue at 1 uM; assay type: tissue-based; conditions: Limbic system
[2] = molecular target: T1, 5-hydroxytryptamine receptor 1A (Rattus norvegicus) (UniProt P19327); assay: In vitro inhibition of [3H]-8-hydroxy-2-(di-n-propylamino)tetralin binding to 5-hydroxytryptamine 1A receptor from rat hippocampal tissue at 1 uM; conditions: Hippocampus
T1 sequence (whole entry): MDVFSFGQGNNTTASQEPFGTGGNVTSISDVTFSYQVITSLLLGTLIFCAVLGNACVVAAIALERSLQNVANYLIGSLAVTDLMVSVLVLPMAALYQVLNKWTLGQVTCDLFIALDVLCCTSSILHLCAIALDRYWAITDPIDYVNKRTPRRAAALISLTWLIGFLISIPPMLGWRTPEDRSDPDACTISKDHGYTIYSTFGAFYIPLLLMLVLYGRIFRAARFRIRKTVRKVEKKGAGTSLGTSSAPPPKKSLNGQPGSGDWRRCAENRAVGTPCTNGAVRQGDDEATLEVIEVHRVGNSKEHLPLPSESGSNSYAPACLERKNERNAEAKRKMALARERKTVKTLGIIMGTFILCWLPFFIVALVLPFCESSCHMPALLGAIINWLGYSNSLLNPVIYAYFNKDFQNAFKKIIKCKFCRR

Rattus norvegicus = organism: Rattus norvegicus; assay: Concentration required to produce 50% block in avoidance responding in conditioned avoidance response test in rat; assay type: functional
Summary of the method: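 Trained rats in shelf-jump and/or discrete-trial conditioned avoidance paradigms. Drug given ip or po to at least five rats per dose, with a control session before each drug run. Trials without avoidance (avoidance block) were counted per dose as a percentage of total trials, with control set at 100%. AB50 was taken from a least-squares dose-effect regression line.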

[3] = molecular target: T2, 5-hydroxytryptamine receptor 1A (Rattus norvegicus, UniProt P19327); assay: In vitro inhibition of [3H]-8-hydroxy-2-(di-n-propylamino)tetralin binding to 5-hydroxytryptamine 1A receptor from rat hippocampal tissue.
T2 sequence (P19327 whole entry): T1 sequence (whole entry)

[4] = Partition coefficient (logP); assay type: physicochemical; conditions: octanol/water
D(2) dopamine receptor = D(2) dopamine receptor (Rattus norvegicus, UniProt P61169); assay: In vitro inhibition of [3H]spiperone binding to Dopamine receptor D2 from rat brain limbic tissue; assay type: tissue-based, Limbic system
D(2) dopamine receptor, sequence (P61169 whole entry): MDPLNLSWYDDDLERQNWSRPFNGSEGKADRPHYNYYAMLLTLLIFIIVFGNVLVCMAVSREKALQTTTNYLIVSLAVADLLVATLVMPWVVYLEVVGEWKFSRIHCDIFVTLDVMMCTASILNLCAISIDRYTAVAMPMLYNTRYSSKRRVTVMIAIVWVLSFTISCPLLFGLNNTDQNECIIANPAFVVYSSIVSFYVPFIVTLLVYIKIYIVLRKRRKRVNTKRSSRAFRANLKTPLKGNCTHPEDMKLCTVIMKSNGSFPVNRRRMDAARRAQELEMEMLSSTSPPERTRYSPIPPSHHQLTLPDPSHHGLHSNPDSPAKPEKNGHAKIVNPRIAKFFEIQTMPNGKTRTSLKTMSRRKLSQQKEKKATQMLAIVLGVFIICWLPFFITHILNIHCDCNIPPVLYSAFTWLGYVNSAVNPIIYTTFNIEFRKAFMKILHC
Summary of the method: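 Limbic tissue (nucleus accumbens, septum, olfactory tubercle) from Sprague-Dawley rats, washed membranes at 0.2-0.3 mg protein. Incubated with 0.3 nM [3H]spiroperidol and a range of drug concentrations, 10 min at 37 °C, in Tris buffer pH 7.1 with NaCl, KCl, CaCl2, ascorbate and pargyline. Filtered through GF/B and counted by scintillation. Nonspecific binding defined with 1 μM (+)-butaclamol.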

D(2) dopamine receptor (Rattus norvegicus), sequence (P61169 whole entry): as above

Row | Structure (SMILES) | inhibition [1] [%] | inhibition [2] [%] | AB50 (Rattus norvegicus) [mg/kg] | Ki [3] [µM] | logP [4] | Ki (D(2) dopamine receptor) [µM]
1 | Cl.O=C1C2C3C=CC(C4C=CC43)C2C(=O)N1CCCCN1CCN(c2cnccn2)CC1 (centres undefined) | 13 | 46 | 40 | – | – | –
2 | COc1ccccc1N1CCN(CCCCN2C(=O)C3C4C=CC(C5C=CC54)C3C2=O)CC1.Cl (centres undefined) | 100 | 100 | 19 | 0.0013 | – | –
3 | Cl.O=C1C2C3CCCC(CC3)C2C(=O)N1CCCCN1CCN(c2cccc(C(F)(F)F)c2)CC1 (centres undefined) | 97 | – | >40 | 0.017 | – | –
4 | O=C1C2C3CCC(C4CCC43)C2C(=O)N1CCCCN1CCN(c2cncc(Cl)n2)CC1 (centres undefined) | – | – | >40 | 0.051 | – | –
5 | O=C1C2C3CCC(C4CC43)C2C(=O)N1CCCCN1CCN(c2cncc(Cl)n2)CC1 (centres undefined) | 49 | 72 | 40 | – | – | –
6 | O=C1C2C3C=CC(C3)C2C(=O)N1CCCCN1CCN(c2cncc(Cl)n2)CC1 (centres undefined) | 1 | 74 | 40 | – | – | –
7 | O=C1C2C3C=CC(CCC3)C2C(=O)N1CCCCN1CCN(c2cncc(Cl)n2)CC1 (centres undefined) | 43 | – | 68 | – | – | –
8 | Cl.O=C1C2C3CCC(C4CC43)C2C(=O)N1CCCCN1CCN(c2ncccn2)CC1 (centres undefined) | – | – | 34 | – | 1.83 | –
9 | Cl.Cn1nnnc1N1CCN(CCCCN2C(=O)C3C4C=CC(C5CCC45)C3C2=O)CC1 (centres undefined) | 39 | 47 | 40 | – | – | –
10 | Cl.O=C1C2C3CCCC(CC3)C2C(=O)N1CCCCN1CCN(c2ncccn2)CC1 (centres undefined) | 74 | – | 40 | 0.005 | – | –
11 | O=C1N(CCCCN2CCN(c3cncc(Cl)n3)CC2)C(=O)C23C4CCC(C4)C12C1CCC3C1 (centres undefined) | – | 23 | 40 | – | – | –
12 | O=C1C2C3C=CC(CCCC3)C2C(=O)N1CCCCN1CCN(c2cncc(Cl)n2)CC1 (centres undefined) | – | – | 25 | – | – | –
13 | O=C1N(CCCCN2CCN(c3cncc(Cl)n3)CC2)C(=O)C23C4C=CC(C4)C12C1C=CC3C1 (centres undefined) | – | 98 | >40 | – | – | –
14 | O=C1C2C3C=CC(C4CC34)C2C(=O)N1CCCCN1CCN(c2cncc(Cl)n2)CC1 (centres undefined) | – | – | 40 | – | – | –
15 | O=C1C2C3C=CC(C4CCC34)C2C(=O)N1CCCCN1CCN(c2ccc(Cl)nn2)CC1 (centres undefined) | – | – | >40 | – | – | 1.92
16 | Cl.O=C1N(CCCCN2CCN(c3ncccn3)CC2)C(=O)C23C4CCC(C4)C12C1CCC3C1 (centres undefined) | 63 | – | 40 | – | – | –
17 | O=C1C2C3C=CC(C4CC34)C2C(=O)N1CCCCC1CCN(c2cncc(Cl)n2)CC1 (centres undefined) | 21 | 8 | 40 | – | – | –
18 | CC(C)=C1C2C=CC1C1C(=O)N(CCCCN3CCN(c4cncc(Cl)n4)CC3)C(=O)C21 (centres undefined) | – | – | 40 | – | – | 0.968
19 | Cl.O=C1C2C3C=CC(C4C=CC43)C2C(=O)N1CCCCN1CCN(c2ccc(C(F)(F)F)cn2)CC1 (centres undefined) | 31 | 40 | >40 | – | – | –
20 | O=C1C2C3C=CC(C4CC34)C2C(=O)N1CCCCN1CCN(c2ccc(Cl)nn2)CC1 (centres undefined) | – | – | 40 | – | – | 2.33
21 | Cl.O=C1N(CCCCN2CCN(c3ncccn3)CC2)C(=O)C23C4C=CC(C4)C12C1C=CC3C1 (centres undefined) | 53 | – | 40 | – | – | –
22 | O=C1C2C3CCCC(CC3)C2C(=O)N1CCCCN1CCN(c2cncc(Cl)n2)CC1 (centres undefined) | 49 | – | >40 | 0.162 | – | –

Row | Structure (SMILES) | inhibition [1] [%] | inhibition [2] [%] | AB50 (Rattus norvegicus) [mg/kg] | Ki [3] [µM] | logP [4] | Ki (D(2) dopamine receptor) [µM]
23 | Cl.O=C1C2C3C=CC(C4C=CC43)C2C(=O)N1CCCCN1CCN(c2cccc(C(F)(F)F)c2)CC1 (centres undefined) | 96 | – | 40 | 0.025 | – | –
24 | O=C1C2C3CCC(C4CC43)C2C(=O)N1CCCCN1CCN(c2nccnc2Cl)CC1 (centres undefined) | 75 | – | 61 | 0.026 | – | –
25 | O=C1C2C3C=CC(C4CC34)C2C(=O)N1CCCCN1CCN(c2cccc(Cl)c2)CC1 (centres undefined) | 100 | – | 40 | 0.014 | – | –
26 | O=C1C2CCCCC2C(=O)N1CCCCN1CCN(c2ncccn2)CC1 (centres undefined) | – | – | 6 | – | – | 0.374
27 | O=C1[C@@H]2[C@H]3CC[C@H](C3)[C@@H]2C(=O)N1CCCCN1CCN(c2ncccn2)CC1 [TANDOSPIRONE] | – | – | 28 | 0.009 | – | –
28 | Cl.O=C1C2C3CCC(C4CC43)C2C(=O)N1CCCCN1CCN(c2cccc(C(F)(F)F)c2)CC1 (centres undefined) | 92 | – | >40 | 0.02 | – | –
29 | Cl.O=C1C2C3CCCC(CC3)C2C(=O)N1CCCCN1CCN(c2ccc(C(F)(F)F)cn2)CC1 (centres undefined) | 33 | 71 | >40 | – | – | –
30 | Cl.O=C1C2C3C=CC(C4CC34)C2C(=O)N1CCCCN1CCN(c2ccc(C(F)(F)F)cn2)CC1 (centres undefined) | 40 | 55 | 40 | – | – | –
31 | Cl.O=C1N(CCCCN2CCN(c3cnccn3)CC2)C(=O)C23C4C=CC(C4)C12C1C=CC3C1 (centres undefined) | 14 | – | 40 | 0.129 | – | –
32 | O=C1C2C3C=CC(C3)C2C(=O)N1CCCCN1CCN(c2nccnc2Cl)CC1 (centres undefined) | 48 | – | 40 | 0.037 | – | –
33 | Cl.O=C1C2C3CS(=O)(=O)CC3C2C(=O)N1CCCCN1CCN(c2ncccn2)CC1 (centres undefined) | 0 | 44 | >40 | – | – | –
34 | Cl.O=C1C2C3C=CC(CCC3)C2C(=O)N1CCCCc1ccncc1 (centres undefined) | 6 | 0 | 40 | – | – | –
35 | O=C1C2C3C=CC(C4C=CC43)C2C(=O)N1CCCCN1CCN(c2cncc(Cl)n2)CC1 (centres undefined) | 50 | – | 40 | – | – | –
36 | Cl.O=C1C2C3C=CC(C4CC34)C2C(=O)N1CCCCc1ccncc1 (centres undefined) | 0 | 0 | >40 | – | – | –
37 | O=C1C2C3CS(=O)(=O)CC3C2C(=O)N1CCCCN1CCN(c2cncc(Cl)n2)CC1 (centres undefined) | 0 | 35 | 40 | – | – | –
38 | O=C1C2C3C=CC(C4CCC34)C2C(=O)N1CCCCN1CCN(c2cccc(Cl)c2)CC1 (centres undefined) | 87 | – | 40 | 0.019 | – | –
39 | Cl.O=C1C2C3C=CC(C4CCC34)C2C(=O)N1CCCCN1CCN(c2cccc(C(F)(F)F)c2)CC1 (centres undefined) | 99 | – | 40 | 0.057 | – | –
40 | Cl.O=C1C2C3C=CC(C4CC34)C2C(=O)N1CCCCN1CCN(c2cccc(C(F)(F)F)c2)CC1 (centres undefined) | 91 | – | 44 | 0.026 | – | –
41 | O=C1C2C3C=CC(C4CCC34)C2C(=O)N1CCCCN1CCN(c2cncc(Cl)n2)CC1 (centres undefined) | – | – | 40 | 0.19 | – | –
42 | O=C1C2C3CS(=O)(=O)CC3C2C(=O)N1CCCCN1CCN(c2nccnc2Cl)CC1 (centres undefined) | 0 | 28 | 40 | – | – | –
43 | O=C1C2C3C=CC(C3)C2C(=O)N1CCCCN1CCN(c2ccc(Cl)nn2)CC1 (centres undefined) | 19 | – | 40 | – | – | –
44 | O=C1C2C3C=CC(C4C=CC43)C2C(=O)N1CCCCN1CCN(c2cccc(Cl)c2)CC1 (centres undefined) | 3 | – | >40 | 0.041 | – | –
